Compound activity from PubChem BioAssay.
The list is not random: actives were taken first. Their share in the collection is about 2.9%.
HTR1A agonist = agonists of human 5-HT1a serotonin receptor; CHO 5-HT1a Ga15 NFAT-bla reporter, FRET ratio; 0% basal, 100% maximal reference agonist; activation, % at 10 µM; hit rate 0.56% among 65,000;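 active = activation above the screen-wide mean activation plus 3 SD, cut at about 19% in these data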;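 also: 0% = DMSO wells and 100% = 5-CT at EC100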
Target sequence (P08908 whole entry, looked up): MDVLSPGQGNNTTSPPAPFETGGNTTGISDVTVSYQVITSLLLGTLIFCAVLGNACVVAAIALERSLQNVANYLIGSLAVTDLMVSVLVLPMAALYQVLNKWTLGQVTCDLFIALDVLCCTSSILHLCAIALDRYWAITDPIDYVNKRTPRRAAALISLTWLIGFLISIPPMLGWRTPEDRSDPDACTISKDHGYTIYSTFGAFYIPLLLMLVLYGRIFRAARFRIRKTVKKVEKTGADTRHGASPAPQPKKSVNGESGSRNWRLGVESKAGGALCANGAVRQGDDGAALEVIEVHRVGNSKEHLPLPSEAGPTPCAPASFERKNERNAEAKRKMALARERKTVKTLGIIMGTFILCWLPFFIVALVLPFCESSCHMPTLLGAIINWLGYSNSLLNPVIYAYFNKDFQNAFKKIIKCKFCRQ
S1P1 ag-PAM = activates or potentiates agonism at human S1P1 receptor. P21453. S1P1 CRE-bla cells, forskolin, beta-lactamase FRET, potentiator mode; S1P1 agonist co-added at EC20, 2 nM; 100% = saturating reference agonist, 0% = basal. activation, % at 9.5 µM. hit rate 0.57% among 56,000. AID 449;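 active = activation above a cutoff set at the mean activation of all tested compounds plus 3 SD, cut at about 54% in these data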;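 also: forskolin at 4 µM as EC80 and the EC20 agonist is SEW2871; 100% = SEW2871 at its EC100 plus forskolin at EC80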
HTR1E antagonist = blocks the human 5-HT1E serotonin receptor; AID 571; inhibition, % at 6 µM; P28566; CHO 5-HT1E Ga15 NFAT-bla reporter, FRET, antagonist; hit rate 0.99% among 65,000;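 active = inhibition above a set limit, the mean inhibition across every tested compound plus 3 SD, cut at about 29% in these data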;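 also: signal is the 460 over 535 nm emission ratio of beta-lactamase substrate; 0% = agonist plus DMSO wells and 100% = wells without agonist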
S1P3 agonist = agonists of human S1P3 receptor. AID 373. S1P3 NFAT-BLA reporter cells, agonism, FRET ratio; relative to 1 µM S1P, basal subtracted. hit rate 0.1% among 60,000. Q99500. activation, % at 4.5 µM;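 active = activation above the screen-wide mean plus 3 SD, cut at about 4.5% in these data, passing the limit was not always enough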
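material = human S1P3 NFAT-BLA reporter CHO cells | schedule = 4 h compound at 37 °C, 2 h substrate at RT | measured by = fluorescent BLA substrate, ex 405 nm, em 460/535 nm ratio | controls = 1 µM S1P reference | replication = primary once, confirmation triplicate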
HTR1E agonist = 5-HT1E (human) receptor agonism; CHO 5-HT1E Ga15 NFAT-bla reporter, FRET; 0% DMSO wells, 100% control agonist wells; activation, % at 6 µM; hit rate 0.69% among 65,000; P28566;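 active = activation above a set limit, the screen-wide mean activation plus 3 SD, cut at about 8.5% in these data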;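 also: 100% = positive control agonist at 1 µM giving full maximal response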
5HT1a antag = blocks the human serotonin 5-HT1a receptor | P08908 | CHO 5-HT1a Ga15 NFAT-bla reporter, antagonist mode | inhibition, % at 10 µM | hit rate 0.68% among 62,000 | AID 612;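 active = inhibition above the mean of all tested compounds plus 3 SD, cut at about 43% in these data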;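 also: receptor stimulated by 5-CT agonist at 100 nM near EC80; beta-lactamase reporter measured by ratiometric fluorescence of a cleavable substrate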
Active calls of the source: *; · = no result shown.

SMILES	HTR1A agonist	S1P1 ag-PAM	HTR1E antagonist	S1P3 agonist	HTR1E agonist	5HT1a antag
CCOC(=O)N1CCC(n2c(SCC(=O)NCCC3=CCCCC3)nc3ccccc3c2=O)CC1	0	·	19	·	-1	60*
O=C(NCc1ccccc1)NC1(C(=O)N2CCN(c3ccccc3)CC2)CCCCC1	3	-4	-3	0	-1	3
CCN(CC)c1ccc(-c2nn3c(-c4n[nH]c5c4CCC5)nnc3s2)cc1	2	-108	70*	-1	2	56*
Cc1ccc(CNC(=O)c2cc3c(=O)n4ccccc4nc3n(Cc3ccco3)c2=N)cc1	4	-61	5	4	1	·
COC(=O)c1c(C)n(-c2ccc(OC)cc2)c2ccc(O)cc12	0	66*	6	-1	0	35
O=C(c1c(Cl)nc2sccn12)N1CCN(c2cccc(Cl)c2)CC1	-3	·	42*	·	-1	24
O=C(CSc1nnc(-c2ccco2)o1)NC1CC2CCC1C2 (configuration not stated)	1	·	3	-1	-1	13
CC(=O)C1=C(C)NC(SCC(=O)c2ccc(Cl)c(Cl)c2)=C(C#N)C1c1ccco1 (configuration not stated)	-2	25	21	0	-1	13
Cc1noc(C)c1COc1cccc(C(=O)OCC(=O)N2CC(=O)Nc3ccccc32)c1	-2	4	38*	-1	-1	32
CN(C)CCCN1c2ccccc2Sc2ccc(Cl)cc21	1	-6	-7	-2	8.7*	·
COc1cc(C2C3CN(C)CC=C3C(C#N)=C(N)C2(C#N)C#N)ccc1OC(C)C (configuration not stated)	1	·	-4	·	2	3
Cc1nc(NC2=NCN(CCc3ccccc3)CN2)nc2c(C)cccc12	-3	-8	9	0	1	18
COc1cccc(Oc2cnc(N)nc2-c2ccc(OC)cc2O)c1	-1	13	26	-2	0	22
CCOC(=O)c1ccc2nc(NC(=O)c3ccco3)sc2c1	2	63*	3	0	0	-4
COc1cccc(CNC(=O)Cn2cccc2)c1	-2	-2	-8	0	24*	-2
OCCN1CCN(Cc2cccc(Oc3ccc(Cl)cc3)c2)CC1	0	-38	8	-1	10*	1
Cc1csc(SCC(=O)c2cc(C)n(Cc3cccs3)c2C)n1	-2	86*	-3	0	0	8
Clc1ccc(C2=Nn3c(nnc3-c3n[nH]c4c3CCC4)SC2)cc1	-1	-46	22	2	1	24
Brc1ccccc1-c1nnc(CSc2nncn2-c2ccccc2)o1	171*	9	-5	0	0	-14
CCC(=O)c1ccc(OCC(=O)Nc2nn3cnnc3s2)cc1	1	·	-8	·	0	-8
COc1ccc(CNC(=O)CCc2nc(-c3ccccc3F)no2)c(OC)c1	-2	-17	4	-1	-1	3
N#CC1=C2C=CC=CN2CC1=O	-2	·	10	·	-1	8
Cc1cc(=O)oc2cc(OCC(O)CN3CCN(c4ccc(F)cc4)CC3)ccc12 (configuration not stated)	1	·	3	·	-1	17
CSc1cccc(NC(=O)COc2ccccc2)c1	-2	·	-2	0	0	-11
COc1cc(CSc2nnnn2-c2ccc(C)cc2)cc(OC)c1OC	-1	102*	12	-2	0	22
SMILES	HTR1A agonist	S1P1 ag-PAM	HTR1E antagonist	S1P3 agonist	HTR1E agonist	5HT1a antag
COc1cc(Cn2c(-c3nonc3N)nc3ccccc32)ccc1C	-5	31	52*	-2	-1	64*
CCCCCCS(=O)Cc1ccccc1 (configuration not stated)	-1	-11	0	10	-1	-6
COc1cc2c(cc1OC)CN(C(=O)c1ccc(OC)c(S(=O)(=O)N3CCOCC3)c1)CC2	-4	-4	4	0	1	-6
O=C(NCc1ccco1)C1CCN(C(=O)c2cc3sccc3n2Cc2ccc(Cl)cc2)CC1	0	58	0	-1	-1	45*
COc1cc(-c2nn3c(-c4cccnc4)nnc3s2)cc(OC)c1OC	-1	-8	19	0	0	·
COC(=O)c1cc(NC(=O)Cn2c(=O)cnc3ccccc32)cc(C(=O)OC)c1	-3	9	9	-1	-1	11
Nc1nnnn1CC(=O)OCc1cccc(Br)c1	-3	-2	8	0	0	·
C=CCNc1nc(-c2ccccc2)nc(-n2ccnc2)n1	0	-18	14	-1	2	8
COc1ccc2c(c1)C(=O)N(c1ccccc1OC)C(=O)C2(C)C	-1	3	10	0	0	-1
Cc1cc(/C=N/n2cnnc2)c(C)n1-c1ccc(OCc2ccc(F)cc2)cc1	-2	142*	20	-2	1	21
COc1ccc(NC(=O)C(NS(=O)(=O)c2ccc3c(c2)CCCN3C(C)=O)C(C)C)c(OC)c1 (configuration not stated)	-4	-1	-9	0	17*	-5
CN1CCCC(OC(=O)c2cc(Cl)ccc2Cl)C1 (configuration not stated)	1	2	1	-1	13*	-3
COc1ccccc1N/C(N)=N/c1nc(CSc2ccc(C)cc2)cc(=O)[nH]1	1	59*	16	-1	0	24
Cc1cc(-n2c(=O)c(C#N)cc3c(=O)n4cccc(C)c4nc32)no1	49*	-22	-4	8	3	-21
CCC(=O)N1CN(S(=O)(=O)c2ccc(C)cc2)CC1C (configuration not stated)	2	-8	-7	0	-1	0
Cc1oc(-c2ccc(Cl)cc2)nc1CN1CCC(C(=O)N2CCc3ccccc3C2)CC1	32*	3	-2	-2	1	-15
COc1cccc(NC(=O)N(Cc2cc3cc(C)cc(C)c3[nH]c2=O)CC2COCCO2)c1 (configuration not stated)	-1	-7	2	-2	0	-3
